# According to PubChem BioAssay:
# Activity calls are given as the source filed them.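 The calls were made as follows, unless noted: active = viability at or below 30% in both replicate assays; inconclusive = viability at or below 30% in just one of the two assays; inactive = the rest.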
# How the values were obtained:
# [1] = reducers of endogenous Her2 protein level, primary screen, SKBR3 breast tumor cells, AlphaScreen, ATP viability (AID 461;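 active = Her2 level under about 52% in both replicate screens, with viability over 70% of control, limit read from the data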;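 as to Her2 level: lower value means less Her2 protein in the cells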;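 as to viability: percent of carrier control wells set as 100% viability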); conditions: 18-24 h, measured here: SKBR3 viability, ATP luminescence, at 10 µM
# [2] = target: Receptor tyrosine-protein kinase erbB-2 (Homo sapiens) (UniProt P04626); assay: as above; conditions: 18-24 h, at 10 µM, stronger effect = lower value
# [3] = SK-BR-3 cell growth inhibitors, pilot screen, 24 h, human (AID 572;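 active = viability at or below 10% of carrier control in both of two separate runs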;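 also: compound exposure lasted between 18 and 24 h rather than exactly 24 h; 100% = carrier-treated control wells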); conditions: SK-BR-3 viability, CellTiter-Glo luminescence, at 10 µM, stronger effect = lower value
# [4] = HUVEC growth inhibition – cell-based, human, primary screen (AID 575); conditions: HUVEC proliferation, CellTiter-Glo luminescence, 72 h; at 10 µM; stronger effect = lower value;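 also: 100% = median of untreated cell wells with 0.1% DMSO on each plate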
# In short: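 Material: primary human umbilical vein endothelial cells / Schedule: 72 h exposure, 37 °C, 5% CO2, 30 min RT equilibration / Signal: ATP-based CellTiter-Glo luminescent read / Read-out basis: percent of median DMSO-control luminescence / Control set: 32 DMSO-only cell-control wells (high), 32 MePR drug-control wells (low) per plate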
# [5] = growth inhibitors of H69AR lung tumor, primary screen, human, duplicate replicates (AID 580;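 active = viability at or under a set limit in both replicates, limit being median viability minus 3 SD, cut at about 48% in these data, passing the limit was not always enough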;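 also: 100% = mean luminescence of untreated wells and 0% = no signal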); conditions: H69AR lung tumor cells viability, ATP luminescence, 72 h; at 10 µM; stronger effect = lower value
# [6] = reversal of MRP1-mediated doxorubicin resistance, pilot screen, H69AR cells, doxorubicin co-treatment (AID 601;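 active = viability loss from added drug above about 55%, and viability with drug at most 40%, in both replicates, limit read from the data, passing the limit was not always enough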); conditions: CellTiter-Glo, 72 h, at 10 µM; for differential viability (reversal): stronger effect = higher value
# [7] = 384-well plate pilot, post-Golgi transport modulator project, inhibition of yeast transport mutant growth (AID 636; in the data active = inhibition above about 31%); conditions: absorbance 615 nm, about 18 h, stronger effect = higher value
# [8] = growth suppression of yeast trafficking mutant, preliminary HTS, modulators of trafficking downstream of Golgi apparatus project, 1536-format plate, OD 615 nm (AID 637; in the data active = inhibition above about 30%); conditions: yeast transport mutant growth, absorbance 615 nm, 18 h; stronger effect = higher value
# [9] = H69AR cells + 2 uM doxorubicin, measured here: viability with 2 uM doxorubicin, stronger effect = lower value
# [10] = H69AR cells, compound alone cytotoxicity
# Chain of Receptor tyrosine-protein kinase erbB-2 (Homo sapiens) (P04626 whole entry, looked up): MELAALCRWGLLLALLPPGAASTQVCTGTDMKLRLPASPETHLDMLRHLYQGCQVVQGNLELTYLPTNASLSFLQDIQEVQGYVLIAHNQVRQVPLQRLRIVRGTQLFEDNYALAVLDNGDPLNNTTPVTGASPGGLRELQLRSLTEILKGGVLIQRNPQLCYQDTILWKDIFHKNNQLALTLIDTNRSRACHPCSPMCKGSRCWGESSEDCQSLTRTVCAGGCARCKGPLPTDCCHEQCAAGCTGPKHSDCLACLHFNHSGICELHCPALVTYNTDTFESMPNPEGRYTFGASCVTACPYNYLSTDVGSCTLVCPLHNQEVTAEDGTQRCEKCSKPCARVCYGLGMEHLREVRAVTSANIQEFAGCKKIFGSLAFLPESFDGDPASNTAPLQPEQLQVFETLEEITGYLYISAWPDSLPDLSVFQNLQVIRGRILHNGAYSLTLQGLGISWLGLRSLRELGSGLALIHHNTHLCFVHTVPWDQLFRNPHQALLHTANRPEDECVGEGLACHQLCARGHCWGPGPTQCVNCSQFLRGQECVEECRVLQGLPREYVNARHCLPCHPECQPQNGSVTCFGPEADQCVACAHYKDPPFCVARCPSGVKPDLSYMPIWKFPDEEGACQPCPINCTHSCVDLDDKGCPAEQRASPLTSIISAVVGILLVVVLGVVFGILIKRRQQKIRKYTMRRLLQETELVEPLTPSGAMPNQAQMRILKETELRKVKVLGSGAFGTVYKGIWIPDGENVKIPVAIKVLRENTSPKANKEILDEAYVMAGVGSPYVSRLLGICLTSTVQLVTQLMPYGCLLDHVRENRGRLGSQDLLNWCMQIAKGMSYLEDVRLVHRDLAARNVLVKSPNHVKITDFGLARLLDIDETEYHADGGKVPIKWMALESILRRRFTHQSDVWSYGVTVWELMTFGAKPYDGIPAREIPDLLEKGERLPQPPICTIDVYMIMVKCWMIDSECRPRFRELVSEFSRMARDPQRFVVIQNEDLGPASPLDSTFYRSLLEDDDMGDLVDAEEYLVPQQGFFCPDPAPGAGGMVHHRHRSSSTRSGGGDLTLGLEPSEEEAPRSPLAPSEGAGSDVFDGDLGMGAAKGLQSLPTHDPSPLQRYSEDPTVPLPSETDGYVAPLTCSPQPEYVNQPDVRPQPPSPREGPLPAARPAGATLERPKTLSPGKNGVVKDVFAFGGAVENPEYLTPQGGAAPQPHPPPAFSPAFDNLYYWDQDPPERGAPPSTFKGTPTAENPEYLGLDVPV
Compound,viability [1],Her2 level [2],viability [3],viability [4],viability [5],differential viability (reversal) ([6]; H69AR cells + 2 uM doxorubicin),"viability [6, 9]","viability [6, 10]",inhibition [7],inhibition [8]
COC(=O)Nc1ccc(S(=O)(=O)N(C)CC(F)(F)C(F)F)cc1,107%,102% (inactive),107% (inactive),107% (inactive),93.1% (inactive),-1.14% (inactive),94.2%,93.1%,-6.05% (inactive),1.8% (inactive)
COc1ccccc1OCCOc1ccccc1/C=N/n1cnnc1,81.5%,104% (inactive),81.5% (inactive),96.4% (inactive),70.9% (inactive),-22.5% (inactive),93.5%,70.9%,1.28% (inactive),-5% (inactive)
CCOCC(=O)Nc1sc2c(c1C(=O)OCC)CCCC2,89%,89.5% (inactive),89% (inactive),54% (inactive),90.5% (inactive),-4.83% (inactive),95.3%,90.5%,0.13% (inactive),1.64% (inactive)
OCCN1CCN(CC(O)COc2ccc3ccccc3c2)CC1 (stereo not given),88.5%,82% (inactive),88.5% (inactive),92.8% (inactive),102% (inactive),10% (inactive),92.3%,102%,-4.8% (inactive),5.25% (inactive)
COc1ccc(-n2c(Cc3cccn3C)nnc2SCC(=O)NCC2CCCO2)cc1 (stereo not given),100%,107% (inactive),100% (inactive),93.9% (inactive),100% (inactive),7.7% (inactive),92.3%,100%,-0.9% (inactive),3% (inactive)
COC(=O)CCC(=O)Nc1cccc(Cl)c1,118%,87% (inactive),118% (inactive),90.1% (inactive),85.4% (inactive),-5.69% (inactive),91.1%,85.4%,-0.65% (inactive),-2.54% (inactive)
O=C(c1ccccc1Cl)N1CCc2ccccc2C1,97%,75% (inactive),97% (inactive),97.1% (inactive),83% (inactive),1.55% (inactive),81.5%,83%,-8.49% (inactive),-5.4% (inactive)
COc1cccc(C(=O)OCn2nnc3ccccc3c2=O)c1,88%,92.5% (inactive),88% (inactive),108% (inactive),114% (inactive),4.58% (inactive),109%,114%,-0.13% (inactive),16.5% (inactive)
O=S(=O)(c1ccccc1)c1nc(-c2ccco2)oc1NCCCN1CCOCC1,91%,100% (inactive),91% (inactive),84.6% (inactive),95.4% (inactive),-1.43% (inactive),96.8%,95.4%,-1.73% (inactive),-3.23% (inactive)
O=C(O)c1cc(=O)cc(C(=O)O)[nH]1,80.5%,91.5% (inactive),80.5% (inactive),102% (inactive),105% (inactive),12.5% (inactive),92.7%,105%,0% (inactive),22.9% (inactive)
COc1cc2nc(C3CCC3)n(NC(=O)C3CCCC(OC)C3)c(=O)c2cc1OC (stereo not given),100%,110% (inactive),100% (inactive),117% (inactive),92.2% (inactive),-5.31% (inactive),97.5%,92.2%,-9.86% (inactive),-0.67% (inactive)
CC1CN(c2nc3ccccn3c(=O)c2/C=C(\C#N)S(=O)(=O)c2ccccc2)CC(C)O1 (stereo not given),93.5%,106% (inactive),93.5% (inactive),96.3% (inactive),90% (inactive),59% (active),31%,90%,-0.53% (inactive),-14.4% (inactive)
COc1cc2c(cc1OC)C(c1cccnc1)CC(=O)N2 (stereo not given),106%,95% (inactive),106% (inactive),82.2% (inactive),97.4% (inactive),8.69% (inactive),88.7%,97.4%,-1.73% (inactive),-0.98% (inactive)
CN1C2C=C3C(C#N)=C(N)C(C#N)(C#N)[C@@H](c4ccc(Cl)cc4)[C@@H]3C1CC2 (stereo not given in full),95%,87% (inactive),95% (inactive),91.3% (inactive),68.9% (inactive),-26.1% (inactive),94.9%,68.9%,-5.73% (inactive),-0.32% (inactive)
COc1ccc(-c2nn3c(-c4ccncc4)nnc3s2)cc1OC,105%,116% (inactive),105% (inactive),104% (inactive),99.2% (inactive),-8.5% (inactive),108%,99.2%,-0.39% (inactive),0.16% (inactive)
Cc1cc(C(=O)NCCCN2CCOCC2)n(-c2ccccc2)n1,94.5%,100% (inactive),94.5% (inactive),106% (inactive),102% (inactive),9.44% (inactive),92.2%,102%,-2.27% (inactive),3.61% (inactive)
O=C(O)CCNc1nc(-c2ccccc2)nc2ccccc12,87%,102% (inactive),87% (inactive),96.3% (inactive),91.1% (inactive),-2.72% (inactive),93.8%,91.1%,-0.13% (inactive),-1.11% (inactive)
O=C(NC1CCS(=O)(=O)C1)c1c(NC(=O)C2COc3ccccc3O2)sc2c1CCCC2 (stereo not given),67%,69.5% (inactive),67% (inactive),45.3% (inactive),38.3% (active),2.25% (inactive),36%,38.3%,-4.67% (inactive),-1.61% (inactive)
COc1ccc(C)cc1NCc1cccc(OC)c1OC,75.5%,90.5% (inactive),75.5% (inactive),87.2% (inactive),102% (inactive),-6.87% (inactive),109%,102%,-5.41% (inactive),-6.39% (inactive)
CCCCOc1ccc(CSc2n[nH]c(C)n2)cc1,83.5%,99.5% (inactive),83.5% (inactive),103% (inactive),100% (inactive),10.7% (inactive),89.7%,100%,-1.22% (inactive),-0.49% (inactive)
O=C(O)C1CC=CCC1C(=O)Nc1ccc(S(=O)(=O)N2CCCc3ccccc32)cc1 (stereo not given),85.5%,88% (inactive),85.5% (inactive),64.4% (inactive),98.7% (inactive),4.55% (inactive),94.1%,98.7%,-3.73% (inactive),0% (inactive)
CCCCOc1ccc(C(=O)Nn2cnnc2)cc1,95.5%,87% (inactive),95.5% (inactive),84.5% (inactive),89.5% (inactive),0.185% (inactive),89.4%,89.5%,-5% (inactive),-2% (inactive)
CCOC(=O)N1CCC(NC(=O)c2ccc3c(c2)N(C)CCS3)CC1,87%,92.5% (inactive),87% (inactive),109% (inactive),92.2% (inactive),8.3% (inactive),83.9%,92.2%,-4.21% (inactive),4.92% (inactive)
COC(=O)c1[nH]c2ccc(F)cc2c1NS(=O)(=O)c1ccc(OC)cc1OC,79%,75% (inactive),79% (inactive),88.5% (inactive),84.4% (inactive),-15.5% (inactive),99.9%,84.4%,-6.76% (inactive),4.92% (inactive)
COc1ccc(CCNC(=O)C2=COCCO2)cc1,126%,94% (inactive),126% (inactive),109% (inactive),108% (inactive),4.46% (inactive),104%,108%,-6.58% (inactive),-5.08% (inactive)
CN(C)CCCN1C(=O)C(=O)/C(=C(/O)c2ccncc2)C1c1cccc(Br)c1 (stereo not given),90.5%,97% (inactive),90.5% (inactive),118% (inactive),94.5% (inactive),5.26% (inactive),89.3%,94.5%,-2.93% (inactive),-5.9% (inactive)
COc1ccc(-n2c(COc3cccc(C)c3)nnc2SCC(=O)NCc2ccco2)cc1,126%,91% (inactive),126% (inactive),84.4% (inactive),85.4% (inactive),-10.3% (inactive),95.7%,85.4%,-2.84% (inactive),-1.43% (inactive)
CCOC(=O)C1CCN(c2c(NCCCN(CC)c3ccccc3)c(=O)c2=O)CC1,83.5%,86.5% (inactive),83.5% (inactive),91.9% (inactive),81.1% (inactive),8.21% (inactive),72.9%,81.1%,-1.18% (inactive),0.18% (inactive)
